From ChEMBL document CHEMBL4433211, “Discovery of the First-in-Class GSK-3β/HDAC Dual Inhibitor as Disease-Modifying Agent To Combat Alzheimer's Disease” (ACS Med Chem Lett, 2019)
Blank lines part the entries; values can stand above or below the compound they belong to. Calls of active or inactive are those of the source. The calls are words filed in the database; no cut-off is given here.

Experiments:
[1] = biological target: T1, Glycogen synthase kinase-3 beta (Homo sapiens, UniProt P49841); experiment: Inhibition of GSK3beta in human SH-SY5Y cells assessed as reduction in copper-induced tau hyperphosphorylation at 10 mM preincubated for 1 hr followed by copper addition and measured after 26 hrs by ELISA; type: cell-based; details: in the assay text read “16 hrs” for “26 hrs”
Outline: (§1)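 Differentiated SH-SY5Y cells pretreated 1 h with test agent (LiCl 10 mM reference; compounds 10 μM), then copper 400 μM for 16 h; cells scraped, phospho-tau quantified by immunoenzymatic assay at 450 nm; mean ± SEM.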
Target sequence in this assay (P49841 whole entry, looked up): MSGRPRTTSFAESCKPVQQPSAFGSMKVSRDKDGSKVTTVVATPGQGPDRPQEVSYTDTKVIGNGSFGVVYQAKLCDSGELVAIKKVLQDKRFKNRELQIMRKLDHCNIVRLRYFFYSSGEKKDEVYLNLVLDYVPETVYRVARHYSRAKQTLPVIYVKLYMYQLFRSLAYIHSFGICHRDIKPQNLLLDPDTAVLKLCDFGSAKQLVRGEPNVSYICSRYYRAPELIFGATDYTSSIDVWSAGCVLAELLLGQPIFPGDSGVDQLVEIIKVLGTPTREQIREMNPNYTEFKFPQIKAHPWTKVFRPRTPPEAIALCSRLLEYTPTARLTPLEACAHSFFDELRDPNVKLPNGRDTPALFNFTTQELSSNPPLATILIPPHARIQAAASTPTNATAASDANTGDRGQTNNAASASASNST

[2] = biological target: T1, Glycogen synthase kinase-3 beta; experiment: Inhibition of human recombinant GSK3beta using GSM as substrate incubated for 30 mins by luminescence based assay
Target sequence in this assay (P49841 whole entry): as the sequence (P49841 whole entry, looked up) above

Histone deacetylase 1 [3] = biological target: T2, Histone deacetylase 1 (Homo sapiens, UniProt Q13547); experiment: Inhibition of human recombinant his tagged HDAC1 expressed in baculovirus infected […] insect cells using tertbutyloxycarbonyl (Boc)-(Ac)-Lys-7-amino-4-methylcoumarin as substrate incubated for 1 hr by fluorescence based assay
[4] = biological target: T3, Protein deacetylase HDAC6 (Homo sapiens, UniProt Q9UBN7); experiment: Inhibition of human recombinant his tagged HDAC6 expressed in baculovirus infected […] insect cells using batcp as substrate incubated for 1 hr by fluorescence based assay
T3 sequence (Q9UBN7 whole entry): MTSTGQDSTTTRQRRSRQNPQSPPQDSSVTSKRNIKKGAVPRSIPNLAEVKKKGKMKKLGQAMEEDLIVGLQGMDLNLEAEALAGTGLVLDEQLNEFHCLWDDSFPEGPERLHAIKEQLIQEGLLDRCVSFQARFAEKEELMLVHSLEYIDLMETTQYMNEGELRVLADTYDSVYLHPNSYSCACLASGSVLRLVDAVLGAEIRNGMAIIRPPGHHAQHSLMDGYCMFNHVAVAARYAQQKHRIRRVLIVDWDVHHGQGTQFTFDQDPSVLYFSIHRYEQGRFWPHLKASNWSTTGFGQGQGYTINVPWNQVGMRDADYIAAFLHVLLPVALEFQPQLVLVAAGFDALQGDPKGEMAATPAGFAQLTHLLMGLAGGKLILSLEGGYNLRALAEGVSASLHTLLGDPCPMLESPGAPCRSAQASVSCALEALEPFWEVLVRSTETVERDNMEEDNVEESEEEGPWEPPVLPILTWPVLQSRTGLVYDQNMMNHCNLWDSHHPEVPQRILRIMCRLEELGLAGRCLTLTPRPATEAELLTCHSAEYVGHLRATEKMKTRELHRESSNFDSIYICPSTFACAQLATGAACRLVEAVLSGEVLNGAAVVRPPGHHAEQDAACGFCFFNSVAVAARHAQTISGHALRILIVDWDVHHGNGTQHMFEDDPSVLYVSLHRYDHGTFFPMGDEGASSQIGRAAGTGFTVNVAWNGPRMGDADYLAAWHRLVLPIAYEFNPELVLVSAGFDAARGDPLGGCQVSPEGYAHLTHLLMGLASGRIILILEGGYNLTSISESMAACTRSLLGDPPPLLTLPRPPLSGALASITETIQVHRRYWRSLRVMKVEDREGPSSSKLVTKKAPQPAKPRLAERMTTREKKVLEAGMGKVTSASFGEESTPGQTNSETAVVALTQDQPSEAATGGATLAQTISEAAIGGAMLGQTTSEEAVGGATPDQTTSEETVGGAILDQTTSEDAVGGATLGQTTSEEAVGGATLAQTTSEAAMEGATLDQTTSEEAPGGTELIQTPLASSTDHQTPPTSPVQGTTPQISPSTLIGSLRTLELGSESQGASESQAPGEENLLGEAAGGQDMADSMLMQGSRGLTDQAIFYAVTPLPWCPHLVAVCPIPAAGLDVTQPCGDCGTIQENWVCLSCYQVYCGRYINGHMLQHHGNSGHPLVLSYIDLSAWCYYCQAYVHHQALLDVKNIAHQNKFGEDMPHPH

Histone deacetylase 1 [5] = biological target: T2, Histone deacetylase 1; experiment: Inhibition of human recombinant his tagged HDAC1 expressed in baculovirus infected […] insect cells up to 30 uM using tertbutyloxycarbonyl (Boc)-(Ac)-Lys-7-amino-4-methylcoumarin as substrate incubated for 1 hr by fluorescence based assay
[6] = biological target: T4, Protein deacetylase HDAC6 (Homo sapiens) (UniProt Q9UBN7); experiment: Inhibition of human recombinant his tagged HDAC6 expressed in baculovirus infected […] insect cells up to 30 uM using batcp as substrate incubated for 1 hr by fluorescence based assay
T4 sequence (whole entry): T3 sequence (Q9UBN7 whole entry)

[7] = biological target: T1, Glycogen synthase kinase-3 beta; experiment: Inhibition of GSK3beta in human SH-SY5Y cells assessed as reduction in copper-induced tau hyperphosphorylation at 10 uM preincubated for 1 hr followed by copper addition and measured after 26 hrs by ELISA; type: cell-based; details: in the assay text read “16 hrs” for “26 hrs”; outline: as §1
Target sequence in this assay (P49841 whole entry, looked up): as the sequence (P49841 whole entry, looked up) above

SH-SY5Y [8] = experiment: Induction of neurogenesis in human SH-SY5Y cells assessed as upregulation of GAP43 mRNA at 10 uM incubated for 24 hrs by RT-PCR analysis; type: functional, cell-based
Outline: (§2)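 SH-SY5Y cells treated 24 h (10 μM, or 1 μM for one parent compound; retinoic acid positive control); GAP43, N-myc and MAP-2 mRNA measured by RT-PCR, expressed as fold of control.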

SH-SY5Y [9] = experiment: Induction of neurogenesis in human SH-SY5Y cells assessed as upregulation of N-myc mRNA at 10 uM incubated for 24 hrs by RT-PCR analysis; type: functional, cell-based; outline: as §2
SH-SY5Y [10] = experiment: Induction of neurogenesis in human SH-SY5Y cells assessed as upregulation of MAP-2 mRNA at 10 uM incubated for 24 hrs by RT-PCR analysis; type: functional, cell-based; outline: as §2
SH-SY5Y [11] = experiment: Induction of neurogenesis in human SH-SY5Y cells assessed as stimulation of neurite outgrowth at 10 uM incubated for 72 hrs by phase contrast microscopic analysis; type: functional, cell-based
Outline: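 SH-SY5Y cells treated 72 h at 10 μM, retinoic acid (10 μM) as positive control; neurite-bearing cells scored from images taken at 20× magnification.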

Microglia [12] = experiment: Immunomodulatory activity in LPS treated Wistar rat primary microglial cells assessed as decrease in NOS2 expression level at 5 to 50 uM incubated for 24 hrs by western blot analysis; type: functional, cell-based
Outline: (§3)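 Primary microglial cells treated 24 h with LPS in presence or absence of test compound; NOS2, MRC1 and TREM2 protein assessed by Western blot, normalized to GAPDH.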

Microglia [13] = experiment: Immunomodulatory activity in LPS treated Wistar rat primary microglial cells assessed as decrease in MRC1 expression level at 5 to 50 uM incubated for 24 hrs by western blot analysis; type: functional, cell-based; outline: as §3
Microglia [14] = experiment: Immunomodulatory activity in LPS treated Wistar rat primary microglial cells assessed as effect on TREM2 expression level at 5 to 50 uM incubated for 24 hrs by western blot analysis; type: functional, cell-based; outline: as §3
[15] = biological target: Histone deacetylase (Homo sapiens) (UniProt Q13547+O15379+Q9UBN7+Q92769+Q9UQL6+Q8WUI4+Q9BY41+Q96DB2+P56524+Q9UKV0+Q969S8); experiment: Synergistic inhibition of HDAC in human SH-SY5Y cells assessed as increase in acetylation of alpha-tubulin incubated for 30 hrs in presence of verinostat by Western blot analysis; type: cell-based
SH-SY5Y [16] = experiment: Synergistic neuroprotective activity against H2O2-induced cell death in human SH-SY5Y cells at 0.1 uM incubated for 24 hrs in presence of verinostat by MTS assay; type: functional, cell-based
Outline: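 SH-SY5Y cells challenged 24 h with H2O2 (25 and 50 μM) in presence of compounds (0.1–10 μM), alone or as a two-compound combination; viability by MTS assay as % of control.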

[17] = tested on: Cerebellar granule neurone; experiment: Neuroprotective activity against 6-OHDA-induced cell death in Wistar rat primary cerebellar granule neurons at 20 uM preincubated for 6 hrs followed by 6-OHDA addition and measured after 24 hrs in presence of in presence of 5 uM verinostat by MTT assay; type: functional, cell-based
Outline: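 Primary differentiated cerebellar granule neurons challenged with 6-OHDA with or without test compound; viability assessed; mean ± SE of at least 3 experiments in quadruplicate, one-way ANOVA with Bonferroni post hoc test.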

T2 sequence (Q13547 whole entry): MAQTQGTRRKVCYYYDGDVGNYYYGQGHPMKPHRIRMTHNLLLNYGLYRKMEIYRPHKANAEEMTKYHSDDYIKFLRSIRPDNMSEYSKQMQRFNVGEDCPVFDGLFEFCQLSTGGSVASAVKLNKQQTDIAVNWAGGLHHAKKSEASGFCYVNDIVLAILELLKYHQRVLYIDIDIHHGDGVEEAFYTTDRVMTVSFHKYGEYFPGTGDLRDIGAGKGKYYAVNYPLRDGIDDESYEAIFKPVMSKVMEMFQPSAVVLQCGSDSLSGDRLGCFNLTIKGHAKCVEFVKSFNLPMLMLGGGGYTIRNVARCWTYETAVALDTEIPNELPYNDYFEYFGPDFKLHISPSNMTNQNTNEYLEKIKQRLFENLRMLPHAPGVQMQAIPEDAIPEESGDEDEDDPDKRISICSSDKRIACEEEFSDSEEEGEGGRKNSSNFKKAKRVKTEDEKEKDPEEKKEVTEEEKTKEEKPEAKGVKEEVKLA

inhibition [1]: Active
Compound: [Cl-].[Li+]

IC50 [2]: 9.85 µM | IC50 (Histone deacetylase 1 [3]): 2.24 µM | IC50 [4]: 12.6 µM
Compound: O=C(CCCNC(=S)Nc1ccc2c(c1)C(=O)NC2=O)NO

IC50 [2]: 20.2 µM | inhibition (Histone deacetylase 1 [5]): inactive | inhibition [6]: inactive | inhibition [7]: Active | inhibition [15]: inactive
Compound: O=C1NC(=O)c2ccccc21 [PHTHALIMIDE]
Activity (SH-SY5Y [8]): Active | Activity (SH-SY5Y [9]): inactive | Activity (SH-SY5Y [10]): Active | Activity (SH-SY5Y [11]): Active | Activity (Microglia [12]): Active | Activity (Microglia [13]): Active | Activity (Microglia [14]): inactive | Activity (SH-SY5Y [16]): inactive | Activity [17]: Active

IC50 [2]: 4.11 µM | IC50 (Histone deacetylase 1 [3]): 5.02 µM | IC50 [4]: 14.7 µM
Compound: O=C(CCCCNC(=S)Nc1ccc2c(c1)C(=O)NC2=O)NO
